Test results: ChEMBL document CHEMBL4190361, “Discovery of New Selenoureido Analogues of 4-(4-Fluorophenylureido)benzenesulfonamide as Carbonic Anhydrase Inhibitors” (ACS Med Chem Lett, 2017)
The source made the active and inactive calls. No cut-off for these calls is given here.

Legend:
Carbonic anhydrase 9 = Carbonic anhydrase 9 (Homo sapiens, UniProt Q16790)
MDA-MB-231 [1] = experiment: Cytotoxicity against human MDA-MB-231 cells assessed as reduction in cell viability at 300 uM after 48 hrs under normoxic condition by MTT assay; format: functional, cell-based
Outline: (§1)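 Cells plated at 1 × 10^4/well and exposed to test agents at 30, 100 and 300 μM for 48 h, in normoxia (20% O2) or hypoxia (0.1% O2). Viability is expressed relative to untreated control set at 100%, as mean ± SEM of three experiments.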

HT-29 [2] = experiment: Cytotoxicity against human HT-29 cells assessed as reduction in cell viability at 30 to 300 uM after 48 hrs under normoxic condition by MTT assay; format: functional, cell-based
Outline: as §1

PC-3 [3] = experiment: Cytotoxicity against human PC3 cells assessed as reduction in cell viability at 30 to 300 uM after 48 hrs under hypoxic condition by MTT assay; format: functional, cell-based
Outline: as §1

MDA-MB-231 [4] = experiment: Cytotoxicity against human MDA-MB-231 cells assessed as reduction in cell viability at 30 to 100 uM after 48 hrs under hypoxic condition by MTT assay; format: functional, cell-based
Outline: as §1

MDA-MB-231 [5] = experiment: Cytotoxicity against human MDA-MB-231 cells assessed as reduction in cell viability at 300 uM after 48 hrs under hypoxic condition by MTT assay; format: functional, cell-based
Outline: as §1

MDA-MB-231 [6] = experiment: Cytotoxicity against human MDA-MB-231 cells assessed as reduction in cell viability at 30 to 100 uM after 48 hrs under normoxic condition by MTT assay; format: functional, cell-based
Outline: as §1

PC-3 [7] = experiment: Cytotoxicity against human PC3 cells assessed as reduction in cell viability at 30 to 300 uM after 48 hrs under normoxic condition by MTT assay; format: functional, cell-based
Outline: as §1

HT-29 [8] = experiment: Cytotoxicity against human HT-29 cells assessed as reduction in cell viability at 30 to 300 uM after 48 hrs under hypoxic condition by MTT assay; format: functional, cell-based
Outline: as §1

[9] = Gpx-like activity of the compound assessed as GSH-mediated H2O2 reduction by measuring NADPH consumption measured within 100 secs by UV spectroscopic analysis; format: functional
Outline: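 NADPH-coupled GPx assay with GSH as substrate and H2O2 as oxidant, with glutathione reductase. Initial conditions: NADPH 0.6 mM, GSH 2.0 mM, H2O2 5 mM, GR 8 units/mL, catalyst 0.2 mM, pH 7.4 phosphate buffer, room temperature. Read-out is the absorbance decrease at 340 nm from NADPH consumption. Mean ± SD of three experiments.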

[10] = Gpx-like activity of the compound assessed as H2O2 reduction by measuring DTT oxidation measured within 35 mins by 1H-NMR analysis; format: functional
Outline: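 Oxidation of reduced DTT followed by 1H NMR, with DTTred and DTTox populations taken from signal integration. Catalyst loading 10%. Control run without catalyst, with (PhSe)2 as a standard comparator. T50 is the time to halve the initial DTTred. Mean ± SD of three separate experiments.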

MDA-MB-231 [11] = experiment: Cytotoxicity against human MDA-MB-231 cells assessed as reduction in cell viability at 30 uM after 48 hrs under normoxic condition by MTT assay; format: functional, cell-based
Outline: as §1

PC-3 [12] = experiment: Cytotoxicity against human PC3 cells assessed as reduction in cell viability at 300 uM after 48 hrs under normoxic condition by MTT assay; format: functional, cell-based
Outline: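 PC3 human prostate cancer cells seeded at 1 × 10^4/well and exposed for 48 h under normoxia (20% O2). The same run also used hypoxia (0.1% O2). Compounds tested at 30, 100 and 300 μM. Viability is expressed relative to untreated control set at 100%. Mean ± SEM of three experiments.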

Question: With NS(=O)(=O)c1ccc(CCNC(=[Se])Nc2ccc3ccccc3c2)cc1 as the compound, how does the Ki (Carbonic anhydrase 9) read?
Answer: 93.1 nM

Question: With NS(=O)(=O)c1ccc(NC(=[Se])Nc2ccccc2)cc1 as the compound, how does the Ki (Carbonic anhydrase 9) read?
Answer: 78.9 nM

Question: Which Activity (MDA-MB-231 [1]) does the source give for NS(=O)(=O)c1ccc(CCNC(=[Se])Nc2ccccc2F)cc1 here?
Answer: Active

Question: And the Activity (HT-29 [2])?
Answer: inactive

Question: And the Activity (PC-3 [3])?
Answer: Active

Question: And the Activity (MDA-MB-231 [4])?
Answer: inactive

Question: What about the Activity (MDA-MB-231 [5]) of the same compound?
Answer: Active

Question: What about the Ki (Carbonic anhydrase 9) of the same compound?
Answer: 8.7 nM

Question: And the Activity (MDA-MB-231 [6])?
Answer: inactive

Question: What about the Activity (PC-3 [7]) of the same compound?
Answer: Active

Question: What about the Activity (HT-29 [8]) of the same compound?
Answer: inactive

Question: For NS(=O)(=O)c1ccc(NC(=[Se])Nc2cccc(C(F)(F)F)c2)cc1, which Ki (Carbonic anhydrase 9) is on record?
Answer: 15.9 nM

Question: With NS(=O)(=O)c1ccc(CCNC(=[Se])Nc2ccc(Br)cc2)cc1 as the compound, how does the Ki (Carbonic anhydrase 9) read?
Answer: 4.8 nM

Question: What does the source list for NS(=O)(=O)c1ccc(NC(=[Se])Nc2ccc(F)cc2)cc1?
Answer: Activity [9]: Active; Activity (HT-29 [2]): inactive; Activity [10]: Active; Activity (PC-3 [3]): Active; Ki (Carbonic anhydrase 9): 63 nM; Activity (PC-3 [7]): Active; Activity (MDA-MB-231 [11]): Active; Activity (HT-29 [8]): inactive

Question: Which Ki (Carbonic anhydrase 9) does the source give for NS(=O)(=O)c1cccc(NC(=[Se])Nc2ccccc2)c1 here?
Answer: 330 nM

Question: For NS(=O)(=O)c1ccc(CCNC(=[Se])Nc2ccc(I)cc2)cc1, which Activity (MDA-MB-231 [1]) is on record?
Answer: inactive

Question: And the Activity (HT-29 [2])?
Answer: inactive

Question: And the Activity (PC-3 [3])?
Answer: inactive

Question: What about the Activity (MDA-MB-231 [4]) of the same compound?
Answer: inactive

Question: And the Activity (MDA-MB-231 [5])?
Answer: inactive

Question: And the Ki (Carbonic anhydrase 9)?
Answer: 54.9 nM

Question: What about the Activity (MDA-MB-231 [6]) of the same compound?
Answer: inactive

Question: And the Activity (PC-3 [7])?
Answer: inactive

Question: What about the Activity (HT-29 [8]) of the same compound?
Answer: inactive

Question: Which Ki (Carbonic anhydrase 9) does the source give for COc1ccccc1NC(=[Se])NCCc1ccc(S(N)(=O)=O)cc1 here?
Answer: 3.1 nM

Question: For NS(=O)(=O)c1ccc(CCNC(=[Se])Nc2ccccc2Cl)cc1, which Ki (Carbonic anhydrase 9) is on record?
Answer: 4.8 nM

Question: Which Ki (Carbonic anhydrase 9) does the source give for NS(=O)(=O)c1ccc(CCNC(=[Se])Nc2cccc(C(F)(F)F)c2)cc1 here?
Answer: 5.8 nM

Question: Which Ki (Carbonic anhydrase 9) does the source give for NS(=O)(=O)c1cccc(NC(=[Se])Nc2ccc(F)cc2)c1 here?
Answer: 97.8 nM

Question: Which Ki (Carbonic anhydrase 9) does the source give for NS(=O)(=O)c1ccc(NC(=[Se])Nc2ccccc2F)cc1 here?
Answer: 5.8 nM

Question: With NS(=O)(=O)c1ccc(NC(=O)Nc2ccc(F)cc2)cc1 as the compound, how does the Activity [9] read?
Answer: inactive

Question: And the Activity (HT-29 [2])?
Answer: Active

Question: What about the Activity [10] of the same compound?
Answer: inactive

Question: What about the Activity (PC-3 [12]) of the same compound?
Answer: Active

Question: And the Activity (MDA-MB-231 [11])?
Answer: Active

Question: And the Activity (HT-29 [8])?
Answer: Active

Question: With NS(=O)(=O)c1ccc(NC(=S)Nc2ccc(F)cc2)cc1 as the compound, how does the Activity [9] read?
Answer: inactive

Question: What about the Activity [10] of the same compound?
Answer: inactive

Question: And the Ki (Carbonic anhydrase 9)?
Answer: 32.1 nM

Question: For NS(=O)(=O)c1ccc(NC(=[Se])Nc2ccccc2Cl)cc1, which Ki (Carbonic anhydrase 9) is on record?
Answer: 3.9 nM

Question: With NS(=O)(=O)c1ccc(CCNC(=[Se])Nc2ccccc2)cc1 as the compound, how does the Ki (Carbonic anhydrase 9) read?
Answer: 5.3 nM
